Published values gathered from unrelated publications.
Each line is one published result; the experiments were not run side by side.
DRD5: D(1B) dopamine receptor (DRD5, Homo sapiens, UniProt P21918)
CYP1B1: Cytochrome P450 1B1 (CYP1B1, Homo sapiens, UniProt Q16678)
Hypoxanthine-guanine-xanthine phosphoribosyltransferase: Hypoxanthine-guanine-xanthine phosphoribosyltransferase (Plasmodium falciparum, UniProt P20035)
HRH3: Histamine H3 receptor (HRH3, Homo sapiens, UniProt Q9Y5N1)
SLC10A2: Ileal sodium/bile acid cotransporter (SLC10A2, Homo sapiens, UniProt Q12908)
WDR5: WD repeat-containing protein 5 (WDR5, Homo sapiens, UniProt P61964)

| Structure (SMILES) | target | assay | setting | Ki [µM] |
| --- | --- | --- | --- | --- |
| CN(C(=O)[C@@H]1Cc2ccccc2CN1C(=O)Cc1ccc(Cl)cc1)c1ccc(N2CCCCC2=O)cc1 | Coagulation factor X (F10, Homo sapiens, UniProt P00742) | enzyme activity, inhibitor, absorbance |  | 0.65 |
| CCCNc1nc2ccccc2n1Cc1ccc(Cl)cc1 | DRD5 | cell-free assay, radioligand |  | 5.66 |
| C#Cc1cccc2oc(-c3ccccc3)cc(=O)c12 | CYP1B1 | enzyme activity, inhibitor, fluorescence | 6 min, pH 7.6 | 0.21 |
| COc1ccc2c(c1)C(=O)N(CCCN1CCN(c3ccccc3OC)CC1)C2 | DRD5 | ligand displacement, radioligand |  | 8.29 |
| O=C1CN(CC[C@@H](CO)NCc2c[nH]c3c(O)nc(O)nc23)S(=O)(=O)N1 | Hypoxanthine-guanine-xanthine phosphoribosyltransferase | enzyme activity, inhibitor | pH 7.4 | > 20 |
| COc1ccc(C2=NN(C3CCCCCC3)C(=O)C3CC=CCC23)cc1-c1ccc(C(=O)N2CCC[C@@H]2C(N)=O)cc1 (mixture of isomers) | Class 1 phosphodiesterase PDEB1 (PDEB1, Trypanosoma brucei, UniProt Q8WQX9) | enzyme activity, inhibitor |  | 0.501 |
| CCCCN1CCC(COC(=O)c2ccc(N)c(OCF)c2)CC1 | Beta-2 adrenergic receptor (ADRB2, Homo sapiens, UniProt P07550) | cell-free assay, radioligand |  | > 10 |
| CCCc1ccc(OCCCCCN2CCC(C)CC2)cc1 | HRH3 | ligand displacement, radioligand | cell membranes | 0.156 |
| CNC(=C[N+](=O)[O-])NCCSCc1ccc(CN(C)C)o1 | SLC10A2 | transporter uptake, inhibitor |  | 886 |
| c1cc2c(cc1OCCCCCN1CCCCCC1)CCC2 | HRH3 | ligand displacement, radioligand | cell membranes | 0.0645 |
| CC(C)=CCc1c(O)cc(O)c2c1O[C@H](c1ccc(O)cc1)CC2=O | CYP1B1 | enzyme activity, inhibitor, fluorescence | 15 min, pH 7.4 | 0.17 |
| CCCCCCCC/C=C\CCCCCCCC(=O)NC(CO)(CO)CO | DRD5 | ligand displacement, radioligand |  | > 10 |
| CN(C)c1ccc(/C=C2\CCc3ccc(OCCCN4CCCCC4)cc3C2=O)cc1 | HRH3 | ligand displacement, radioligand | cell membranes | 0.149 |
| COc1cc(O)c(CC=C(C)C)c2c1C(=O)CC(c1ccc(O)cc1)O2 (stereo not drawn) | CYP1B1 | enzyme activity, inhibitor, fluorescence | 15 min, pH 7.4 | 0.54 |
| O=C1CN(C[C@@H](CO)NCc2c[nH]c3c(O)nc(O)nc23)S(=O)(=O)N1 | Hypoxanthine-guanine-xanthine phosphoribosyltransferase | enzyme activity, inhibitor | pH 7.4 | > 20 |
| CC(C(=O)O)c1cccc(C(=O)c2ccccc2)c1 (stereo not drawn) | SLC10A2 | transporter uptake, inhibitor |  | 178 |
| C#Cc1ccc2oc(-c3ccccc3)cc(=O)c2c1 | CYP1B1 | enzyme activity, inhibitor, fluorescence | 6 min, pH 7.6 | 0.54 |
| O=c1cc([C@@H](CO)NCc2c[nH]c3c(O)ncnc23)o[nH]1 | Hypoxanthine-guanine-xanthine phosphoribosyltransferase | enzyme activity, inhibitor | pH 7.4 | > 20 |
| CN(C)c1ccc(/C=C2\CCc3cc(OCCCN4CCCCC4)ccc3C2=O)cc1 | HRH3 | ligand displacement, radioligand | cell membranes | 0.07 |
| OC[C@@]12C[C@@H]1[C@@H](n1cnc3c(NC(C4CCCC4)C4CCCC4)nc(Cl)cc31)[C@H](O)[C@@H]2O | DRD5 | cell-free assay, radioligand |  | 5.1 |

| Structure (SMILES) | target | assay | setting | Ki [µM] |
| --- | --- | --- | --- | --- |
| CCOC(=O)C1=C(C)NC(C)=C(C(=O)OC)C1c1cccc(Cl)c1Cl (stereo not drawn) | SLC10A2 | transporter uptake, inhibitor |  | 49.7 |
| Cc1nc(F)ccc1-c1cc(C(=O)NCc2ccc(Cl)c(Cl)c2)ccc1Cn1ccn(C)c1=N | WDR5 | ligand displacement, TR-FRET |  | > 0.033 |
| NS(=O)(=O)c1cc(C2(O)NC(=O)c3ccccc32)ccc1Cl (stereo not drawn) | SLC10A2 | transporter uptake, inhibitor |  | 707 |
| CN(C)c1ccc(/C=C/C=C2\CCc3ccc(OCc4ccc(OCCCN5CCCCC5)cc4)cc3C2=O)cc1 | HRH3 | ligand displacement, radioligand | cell membranes | 0.087 |
| COc1ccccc1N1CCN(CCCCN2CCc3ccccc3C2=O)CC1 | DRD5 | ligand displacement, radioligand |  | 6.86 |
| NS(=O)(=O)c1cc2c(cc1Cl)NCNS2(=O)=O | SLC10A2 | transporter uptake, inhibitor |  | 2020 |
| COc1cc(CNC(=O)c2cccc(CNC3=NCCN3)c2F)cc(OC)c1 | WDR5 | ligand displacement, FP |  | 1.23 |
| O=c1c(O)c(NC[C@@H](CO)NCc2c[nH]c3c(O)ncnc23)c1=O | Hypoxanthine-guanine-xanthine phosphoribosyltransferase | enzyme activity, inhibitor | pH 7.4 | > 20 |
| CCCc1ccc(OCCCCCN2CCCC(C)C2)cc1 (stereo not drawn) | HRH3 | ligand displacement, radioligand | cell membranes | 0.0384 |
| CN(C)c1ccc(/C=C/C=C2\CCc3ccc(OCCCN4CCCCC4)cc3C2=O)cc1 | HRH3 | ligand displacement, radioligand | cell membranes | 0.101 |
| C#Cc1ccc2cc(-c3ccccc3)c(=O)oc2c1 | CYP1B1 | enzyme activity, inhibitor, fluorescence | 6 min, pH 7.6 | 1.72 |
| CC(C)(C#N)c1cc(Cn2cncn2)cc(C(C)(C)C#N)c1 | SLC10A2 | transporter uptake, inhibitor |  | 402 |
| O=C1CN(C[C@@H](CO)NCc2c[nH]c3c(O)ncnc23)S(=O)(=O)N1 | Hypoxanthine-guanine-xanthine phosphoribosyltransferase | enzyme activity, inhibitor | pH 7.4 | > 20 |
| CCc1ccc(CCOc2ccc(CC3SC(=O)NC3=O)cc2)nc1 (stereo not drawn) | SLC10A2 | transporter uptake, inhibitor |  | < 100 |
| CN1CCN(CCCOc2ccc(Nc3nccc(NCc4ccccc4)n3)cc2)CC1 | HRH3 | ligand displacement, radioligand | cell membranes | 0.383 |
| C=C[C@H]1C[N@@]2CC[C@H]1C[C@H]2[C@H](O)c1ccnc2ccc(OC)cc12 | SLC10A2 | transporter uptake, inhibitor |  | 223 |
| O=C1CCCc2cc(OCCCN3CCCCC3)ccc21 | HRH3 | ligand displacement, radioligand | cell membranes | 0.068 |
| O=C1c2ccccc2CCN1CCCCN1CCN(c2cccc(Cl)c2Cl)CC1 | DRD5 | ligand displacement, radioligand |  | 2.38 |
| O=C(NCc1cc(Cl)cc(Cl)c1)c1cccc(Cn2ccnc2)c1 | WDR5 | ligand displacement, TR-FRET |  | > 0.033 |
